Measured values taken from ChEMBL document CHEMBL1132578, “New peptidic cysteine protease inhibitors derived from the electrophilic alpha-amino acid aziridine-2,3-dicarboxylic acid” (J Med Chem, 1999).
Active and inactive are the calls of the source. The rule behind the calls is not given here.

Key:
[1] = molecular target: T1, Calpain-2 catalytic subunit (Sus scrofa, UniProt P43367); experiment: Inhibition constant for the non time dependent inhibition of Calpain 2
T1 sequence (P43367 whole entry): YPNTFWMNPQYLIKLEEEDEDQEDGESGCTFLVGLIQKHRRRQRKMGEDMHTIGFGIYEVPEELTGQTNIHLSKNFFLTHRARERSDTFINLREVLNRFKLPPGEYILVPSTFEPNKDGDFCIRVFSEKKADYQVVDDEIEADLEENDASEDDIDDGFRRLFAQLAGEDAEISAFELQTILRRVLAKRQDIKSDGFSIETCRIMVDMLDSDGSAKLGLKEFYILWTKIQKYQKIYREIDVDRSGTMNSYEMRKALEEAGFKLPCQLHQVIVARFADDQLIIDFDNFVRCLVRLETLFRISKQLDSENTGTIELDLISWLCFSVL
Procedure, shortened: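 Calpain I or II with Suc-Leu-Tyr-AMC in 50 mM Tris pH 7.5, 5 mM CaCl2, 2.5 mM EDTA, 2.5 mM DTT. Enzyme preincubated in buffer 30 min, assayed at 25 °C, fluorescence 460 nm (excitation 380 nm). Ki from Dixon plots, corrected to zero substrate with Km 0.4 mM (calpain I) or 0.22 mM (calpain II).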

Cathepsin B (Bos taurus) = Cathepsin B (Bos taurus) (UniProt P07688); experiment: Evaluated for second-order rate constants for the inactivation of mammalian lysosomal cathepsin B.
[2] = molecular target: Procathepsin L (Homo sapiens) (UniProt P07711); experiment: Evaluated for second-order rate constants for the inactivation of mammalian lysosomal cathepsin L.
Papain (Carica papaya) [3] = molecular target: T2, Papain (Carica papaya) (UniProt P00784); experiment: Second-order rate constants for the inactivation of papain (vacuolar plant enzyme)
T2 sequence (whole entry): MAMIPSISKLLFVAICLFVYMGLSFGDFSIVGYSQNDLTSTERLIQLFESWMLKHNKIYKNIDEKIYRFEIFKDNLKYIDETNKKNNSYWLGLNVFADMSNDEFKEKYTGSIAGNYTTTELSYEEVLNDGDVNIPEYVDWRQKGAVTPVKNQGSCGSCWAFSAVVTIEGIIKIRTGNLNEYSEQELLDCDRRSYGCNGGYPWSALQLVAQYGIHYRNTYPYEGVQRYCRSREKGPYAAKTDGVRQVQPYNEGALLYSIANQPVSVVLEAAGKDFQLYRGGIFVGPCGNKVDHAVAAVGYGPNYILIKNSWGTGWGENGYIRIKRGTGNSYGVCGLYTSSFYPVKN
Procedure, shortened: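 Papain with L-BAPA (405 nm) in 50 mM phosphate pH 6.5, 5 mM EDTA, 5 mM cysteine, or with Z-Phe-Arg-AMC in phosphate pH 6.5 with DTT, EDTA, Brij 35; 25 °C. kobs at 3–7 inhibitor concentrations, continuous or dilution assay; k2nd = ki/Ki, or from linear kobs vs [I] when unsaturated; substrate-corrected (Km 2.5 mM L-BAPA, 0.09 mM Z-Phe-Arg-AMC).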

Pro-cathepsin H = molecular target: T3, Pro-cathepsin H (Homo sapiens, UniProt P09668); experiment: Inhibition constant for the non time dependent inhibition of cathepsin H
T3 sequence (P09668 whole entry): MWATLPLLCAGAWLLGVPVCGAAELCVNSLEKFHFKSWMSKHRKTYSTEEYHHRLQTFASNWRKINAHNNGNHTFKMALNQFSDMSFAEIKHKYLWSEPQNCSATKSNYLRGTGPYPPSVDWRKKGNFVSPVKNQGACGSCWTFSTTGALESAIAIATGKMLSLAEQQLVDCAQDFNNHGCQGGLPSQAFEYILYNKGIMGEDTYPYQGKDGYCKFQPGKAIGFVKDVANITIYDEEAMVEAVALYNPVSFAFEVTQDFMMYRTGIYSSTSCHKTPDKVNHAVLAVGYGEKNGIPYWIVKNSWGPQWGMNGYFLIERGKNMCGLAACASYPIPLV

Papain (Carica papaya) [4] = molecular target: T2, Papain (Carica papaya); experiment: Second-order rate constants for the inactivation of papain at pH 4 (vascular plant enzyme)
Procedure, shortened: (§1)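 Papain (0.5 mg mL-1) with 1.4–1.5 mM L-BAPA, read at 405 nm, 25 °C. Buffers: 50 mM citrate for pH 4–6, phosphate for pH 6–8, borate for pH 8–9. kobs came from continuous or dilution assays at 3–7 inhibitor concentrations. k_i/K_i came from a hyperbolic or linear fit, corrected to zero substrate (Km 2.5 mM).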

Papain (Carica papaya) [5] = molecular target: T2, Papain (Carica papaya); experiment: Second-order rate constants for the inactivation of papain at pH 6.5(vascular plant enzyme); procedure, shortened: as §1
Papain (Carica papaya) [6] = molecular target: T2, Papain (Carica papaya); experiment: Second-order rate constants for the inactivation of papain at pH 8(vascular plant enzyme); procedure, shortened: as §1
Papain (Carica papaya) [7] = molecular target: T2, Papain (Carica papaya); experiment: Second-order rate constants for the inactivation of papain (vascular plant enzyme); no inhibition

Sequence of Procathepsin L (Homo sapiens) (P07711 114-333 limits assumed): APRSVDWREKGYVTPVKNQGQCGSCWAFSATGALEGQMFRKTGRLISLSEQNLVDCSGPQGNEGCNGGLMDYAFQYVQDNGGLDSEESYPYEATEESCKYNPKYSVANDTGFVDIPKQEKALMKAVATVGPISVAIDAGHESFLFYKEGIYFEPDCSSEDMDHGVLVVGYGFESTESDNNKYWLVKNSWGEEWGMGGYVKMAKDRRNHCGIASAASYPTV

Compound | ki/Ki (Cathepsin B (Bos taurus)) [M⁻¹ s⁻¹] | ki/Ki [2] [M⁻¹ s⁻¹] | ki/Ki (Papain (Carica papaya) [3]) [M⁻¹ s⁻¹] | also measured
CCOC(=O)[C@H]1[C@H](C(=O)N[C@@H](CC(C)C)C(=O)OCc2ccccc2)N1C(=O)[C@H](Cc1ccccc1)NC(=O)OC(C)(C)C | 4.28 | 5.23 | 3.75 | Ki [1]: 42 µM; Ki (Pro-cathepsin H): 137 µM
CCOC(=O)C1C(C(=O)OCc2ccccc2)N1C(=O)CNC(=O)[C@H](CC(C)C)NC(=O)OC(C)(C)C (some centres undefined) | 4 | 53.9 | 2.48 | 
CCOC(=O)[C@@H]1[C@@H](C(=O)N[C@@H](CC(C)C)C(=O)OCc2ccccc2)N1C(=O)[C@H](Cc1ccccc1)NC(=O)OC(C)(C)C | 2.03 | 3.65 | 2.85 | Ki (Pro-cathepsin H): 93 µM
CCOC(=O)C1C(C(=O)OCC)N1C(=O)[C@H](CC(C)C)NC(=O)OCC1c2ccccc2-c2ccccc21 (some centres undefined) |  | 1.65 | 1.08 | 
CCOC(=O)C1C(C(=O)OCc2ccccc2)N1C(=O)[C@H](Cc1ccccc1)NC(=O)OC(C)(C)C (some centres undefined) |  |  | 1.27 | 
CCOC(=O)[C@@H]1[C@@H](C(=O)OCC)N1C(=O)[C@H](C)NC(=O)OC(C)(C)C |  |  | 0.717 | 
CCOC(=O)[C@@H]1[C@@H](C(=O)N[C@@H](CC(C)C)C(=O)N2CCCC2C(=O)OCc2ccccc2)N1C(=O)[C@H](Cc1ccccc1)NC(=O)OC(C)(C)C (some centres undefined) | 7.5 |  | 5.35 | 
CC(C)CCNC(=O)C(CC(C)C)NC(=O)[C@@H]1N[C@H]1C(=O)O (single isomer, unassigned) |  |  | 0.167 | 
CCOC(=O)C1NC1C(=O)OCC (centres undefined) |  |  |  | ki/Ki (Papain (Carica papaya) [4]): 1.02 M⁻¹ s⁻¹
CCOC(=O)C1C(C(=O)O)N1C(=O)[C@H](Cc1ccccc1)NC(=O)OC(C)(C)C (some centres undefined) | 20.5 | 3.13 | 8.42 | 
CCOC(=O)[C@@H]1N[C@H]1C(=O)N[C@@H](CC(C)C)C(=O)O |  |  | 1.05 | 
CCOC(=O)[C@@H]1[C@@H](C(=O)OCC)N1C(=O)[C@H](C)NC(=O)[C@H](Cc1ccccc1)NC(=O)CNC(=O)OCc1ccccc1 | 7.02 | 5.25 | 8.72 | 
CCOC(=O)C1NC1C(=O)N[C@@H](CC(C)C)C(=O)OCc1ccccc1 (some centres undefined) | 0.683 | 52.2 | 3.57 | ki/Ki (Papain (Carica papaya) [4]): 13.1 M⁻¹ s⁻¹; ki/Ki (Papain (Carica papaya) [5]): 2.8 M⁻¹ s⁻¹; ki/Ki (Papain (Carica papaya) [6]): 0.4 M⁻¹ s⁻¹; Ki (Pro-cathepsin H): 260 µM
CCOC(=O)[C@@H]1[C@@H](C(=O)OCC)N1C(=O)CNC(=O)CNC(=O)OCc1ccccc1 | 6.48 | 5.28 | 4.95 | 
CC[C@H](C)C(NC(=O)[C@@H]1N[C@H]1C(=O)NCC(C)C)C(=O)N1CCCC1C(=O)O (single isomer, unassigned) | 13 | 50 |  | ki/Ki (Papain (Carica papaya) [7]): inactive
CCOC(=O)[C@H]1[C@H](C(=O)N[C@@H](CC(C)C)C(=O)N2CCCC2C(=O)OCc2ccccc2)N1C(=O)[C@H](Cc1ccccc1)NC(=O)OC(C)(C)C (some centres undefined) | 32.3 | 98.3 | 12.8 | 
CCOC(=O)[C@H]1[C@H](C(=O)OCC)N1C(=O)C(Cc1ccccc1)NC(=O)OC(C)(C)C (single isomer, unassigned) | 0.3 | 0.267 | 0.7 | 
CCOC(=O)[C@H]1[C@H](C(=O)OCC)N1C(=O)[C@H](Cc1ccccc1)NC(=O)C(C)NC(=O)OCc1ccccc1 (single isomer, unassigned) | 0.367 | 0.55 | 0.35 | 
CCOC(=O)C1NC1C(=O)N[C@H](CC(C)C)C(=O)NCCC(C)C (some centres undefined) |  |  | 55 | 
CCOC(=O)[C@@H]1[C@@H](C(=O)OCC)N1C(=O)[C@H](Cc1ccccc1)NC(=O)[C@H](C)NC(=O)OCc1ccccc1 | 2.08 | 0.483 | 2.95 | 
CCOC(=O)[C@H]1N[C@@H]1C(=O)N[C@@H](CC(C)C)C(=O)N1CCC[C@H]1C(=O)OCc1ccccc1 | 6.75 | 35.7 | 3.78 | 
CCOC(=O)[C@@H]1[C@@H](C(=O)OCC)N1C(=O)[C@H](C)NC(=O)[C@@H](Cc1ccccc1)NC(=O)OC(C)(C)C | 7.58 | 7.82 | 22.8 | 
CCOC(=O)C1C(C(=O)OCc2ccccc2)N1C(=O)[C@H](C)NC(=O)[C@H](Cc1ccccc1)NC(=O)OC(C)(C)C (some centres undefined) | 7.38 | 4.68 | 20.5 | 
CC(C)CCNC(=O)[C@H](CC(C)C)NC(=O)[C@H]1N[C@@H]1C(=O)O |  |  | 0.167 | 
CCOC(=O)C1NC1C(=O)N[C@@H](CC(C)C)C(=O)NCCC(C)C (some centres undefined) |  |  | 3 | 
